ChEMBL document CHEMBL1154686, “Pyrazoline bearing benzimidazoles: search for anticancer agent” (2010)

Tests used:
Type in all cases: functional
Malme-3M = test: Growth inhibition of human MALME-3M cells after 48 hrs by SRB assay
Procedure, shortened: (§1)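 NCI-60 panel protocol with adherent lines. Cells were seeded at 5,000–40,000 cells/well, depending on doubling time, and pre-incubated 24 h at 37 °C, 5% CO₂. Time-zero plates were TCA-fixed at drug addition. Drugs were dissolved in DMSO and exposed for 48 h. Cells were fixed with cold TCA (final 10%) for 60 min at 4 °C, stained with 0.4% SRB in 1% acetic acid for 10 min, solubilized with 10 mM trizma base, and read at A515.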

U-251 = test: Growth inhibition of human U251 cells after 48 hrs by SRB assay; settings: U-251, 48 h
Procedure, shortened: (§2)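 NCI 60-cell panel, five-dose format: cells plated at 5,000–40,000/well by doubling time, preincubated 24 h at 37 °C, 5% CO2; time-zero plates TCA-fixed. Compound dissolved in DMSO, five concentrations (0.01, 0.1, 1, 10, 100 µM) plus control, 48 h. Cells fixed with cold TCA, stained with 0.4% SRB in 1% acetic acid, bound dye solubilized in 10 mM trizma base, absorbance at 515 nm. GI50 taken from [(Ti–Tz)/(C–Tz)]×100 = 50.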

SNB-19 = test: Growth inhibition of human SNB19 cells after 48 hrs by SRB assay; settings: SNB-19, 48 h; procedure, shortened: as §1
SF-539 = test: Growth inhibition of human SF539 cells after 48 hrs by SRB assay; settings: SF-539, 48 h; procedure, shortened: as §1
786-0 = test: Growth inhibition of human 786-0 cells after 48 hrs by SRB assay; settings: 786-0, 48 h; procedure, shortened: as §1
ACHN = test: Growth inhibition of human ACHN cells after 48 hrs by SRB assay; procedure, shortened: as §1
NCI-H522 = test: Growth inhibition of human NCI-H522 cells after 48 hrs by SRB assay; settings: NCI-H522, 48 h; procedure, shortened: as §1
CCRF-CEM = test: Growth inhibition of human CCRF-CEM cells after 48 hrs by SRB assay
Procedure, shortened: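 Suspension leukemia lines were run in the NCI-60 SRB format. Cells were plated at 5,000–40,000 cells/well and pre-incubated 24 h at 37 °C, 5% CO₂, with time-zero plates fixed at drug addition. Drug exposure in DMSO-derived dilutions lasted 48 h. Settled cells were fixed with 80% TCA (final 16%), stained with 0.4% SRB, solubilized in 10 mM trizma base, and read at 515 nm. Percent growth was taken relative to the time-zero and control readings.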

COLO 205 = test: Growth inhibition of human COLO205 cells after 48 hrs by SRB assay; settings: COLO 205, 48 h; procedure, shortened: as §1
A549 = test: Growth inhibition of human A549 cells after 48 hrs by SRB assay; settings: A549, 48 h; procedure, shortened: as §1
OVCAR-8 = test: Growth inhibition of human OVCAR8 cells after 48 hrs by SRB assay; settings: OVCAR-8, 48 h; procedure, shortened: as §1
DU-145 = test: Growth inhibition of human DU145 cells after 48 hrs by SRB assay; settings: DU-145, 48 h; procedure, shortened: as §1
M14 = test: Growth inhibition of human M14 cells after 48 hrs by SRB assay; settings: M14, 48 h; procedure, shortened: as §1
UACC-257 = test: Growth inhibition of human UACC257 cells after 48 hrs by SRB assay; settings: UACC-257, 48 h; procedure, shortened: as §2
[1] = Growth inhibition of human Hs 578T cells after 48 hrs by SRB assay; procedure, shortened: as §1
EKVX = test: Growth inhibition of human EKVX cells after 48 hrs by SRB assay; procedure, shortened: as §1
NCI/ADR-RES = test: Growth inhibition of human NCI/ADR-RES cells after 48 hrs by SRB assay; procedure, shortened: as §1
HT-29 = test: Growth inhibition of human HT-29 cells after 48 hrs by SRB assay; settings: HT-29, 48 h; procedure, shortened: as §1
HOP-62 = test: Growth inhibition of human HOP62 cells after 48 hrs by SRB assay; settings: HOP-62, 48 h; procedure, shortened: as §1
SF-295 = test: Growth inhibition of human SF295 cells after 48 hrs by SRB assay; settings: SF-295, 48 h; procedure, shortened: as §1
MDA-MB-231 = test: Growth inhibition of human MDA-MB-231 cells after 48 hrs by SRB assay; settings: MDA-MB-231, 48 h; procedure, shortened: as §1
OVCAR-5 = test: Growth inhibition of human OVCAR5 cells after 48 hrs by SRB assay; settings: OVCAR-5, 48 h; procedure, shortened: as §1
TK-10 = test: Growth inhibition of human TK10 cells after 48 hrs by SRB assay; settings: TK-10, 48 h; procedure, shortened: as §2
HOP-92 = test: Growth inhibition of human HOP92 cells after 48 hrs by SRB assay; settings: HOP-92, 48 h; procedure, shortened: as §1
BT-549 = test: Growth inhibition of human BT549 cells after 48 hrs by SRB assay; settings: BT-549, 48 h; procedure, shortened: as §1
PC-3 = test: Growth inhibition of human PC3 cells after 48 hrs by SRB assay; settings: PC-3, 48 h; procedure, shortened: as §1
UACC-62 = test: Growth inhibition of human UACC62 cells after 48 hrs by SRB assay; settings: UACC-62, 48 h; procedure, shortened: as §2
[2] = read-out: LC50 (the source's name)

## COc1ccc(C2CC(c3nc4ccccc4[nH]3)=NN2c2ccccc2)cc1OC (stereo unspecified)
Malme-3M
  GI50: 7.47 µM
  TGI: 92.7 µM
Malme-3M; [2]
  CC50: > 100 µM
U-251
  GI50: 7.67 µM
  TGI: 80.2 µM
U-251; [2]
  CC50: > 100 µM
SNB-19
  GI50: 26.6 µM
  TGI: > 100 µM
SNB-19; [2]
  CC50: > 100 µM
SF-539
  GI50: 15 µM
  TGI: 38.6 µM
SF-539; [2]
  CC50: 99.5 µM
786-0
  GI50: 24.2 µM
  TGI: > 100 µM
786-0; [2]
  CC50: > 100 µM
ACHN
  GI50: 14 µM
  TGI: > 100 µM
ACHN; [2]
  CC50: > 100 µM
NCI-H522
  GI50: 5.46 µM
  TGI: 34.8 µM
NCI-H522; [2]
  CC50: > 100 µM
CCRF-CEM
  GI50: 2.23 µM
  TGI: 6.82 µM
CCRF-CEM; [2]
  CC50: 88.7 µM
COLO 205
  GI50: 9.88 µM
  TGI: 33.2 µM
COLO 205; [2]
  CC50: > 100 µM
A549
  GI50: 17.1 µM
  TGI: > 100 µM
A549; [2]
  CC50: > 100 µM
OVCAR-8
  GI50: 19.9 µM
  TGI: > 100 µM
OVCAR-8; [2]
  CC50: > 100 µM
DU-145
  GI50: 33.1 µM
  TGI: > 100 µM
DU-145; [2]
  CC50: > 100 µM
M14
  GI50: 16.1 µM
  TGI: > 100 µM
M14; [2]
  CC50: > 100 µM
UACC-257
  GI50: 77.1 µM
  TGI: > 100 µM
UACC-257; [2]
  CC50: > 100 µM
[1]
  GI50: 6.18 µM
  TGI: 41.2 µM
[1]; [2]
  CC50: > 100 µM
EKVX
  GI50: 9.83 µM
  TGI: > 100 µM
EKVX; [2]
  CC50: > 100 µM
NCI/ADR-RES
  GI50: 19 µM
  TGI: 94.5 µM
NCI/ADR-RES; [2]
  CC50: > 100 µM
HT-29
  GI50: 9.91 µM
  TGI: 24.7 µM
HT-29; [2]
  CC50: 61.4 µM
HOP-62
  GI50: 19.9 µM
  TGI: > 100 µM
HOP-62; [2]
  CC50: > 100 µM
SF-295
  GI50: 5.98 µM
  TGI: 51.4 µM
SF-295; [2]
  CC50: > 100 µM
MDA-MB-231
  GI50: 7.19 µM
  TGI: 91.5 µM
MDA-MB-231; [2]
  CC50: > 100 µM
OVCAR-5
  GI50: 26.7 µM
  TGI: > 100 µM
OVCAR-5; [2]
  CC50: > 100 µM
TK-10
  GI50: 15.7 µM
  TGI: 65.9 µM
TK-10; [2]
  CC50: > 100 µM
HOP-92
  GI50: 3.89 µM
  TGI: > 100 µM
HOP-92; [2]
  CC50: > 100 µM
BT-549
  GI50: 10.3 µM
  TGI: 69 µM
BT-549; [2]
  CC50: > 100 µM
PC-3
  GI50: 6.27 µM
  TGI: 49 µM
PC-3; [2]
  CC50: > 100 µM
UACC-62
  GI50: 2.59 µM
  TGI: > 100 µM
UACC-62; [2]
  CC50: > 100 µM
